# An excerpt weighted towards active compounds, which were near 2.3% of everything screened.
# EBNA-1 inhibitor = blocks EBNA-1 binding to DNA | inhibition, % at 14.8 µM | AID 1950 | 0.34% of 300,000 active | EBNA-1 DNA binding, fluorescence polarization; in the data active = inhibition above about 28%
# NS3 helicase inh = HCV NS3 helicase inhibition; NS3 helicase DNA unwinding, Cy5 molecular beacon fluorescence; inhibition, % at 10.9 µM; 0.56% of 290,000 active;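 active = inhibition above the mean of all tested compounds plus 3 SD, set per campaign, cut at about 35% in these data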;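 also: 0% = DMSO wells and 100% = thioflavine S control wells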
#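 Control set: DMSO versus 110 µM thioflavine S; Material: NS3 helicase fragment of HCV; Measured by: Cy5 fluorescence at 0 and 60 min, beacon hairpin quenching; Read-out basis: percent inhibition from t60/t0 fluorescence ratio; Times: reaction time 60 min, 25 °C; Repeats: single replicate; Compound dosing: single dose, 10.9 µM nominal final, DMSO 0.8% final.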
# EBV gp42 inh = EBV gp42 inhibition; Q1HVG2; Fluorescence polarization binding assay, mP read-out; 0.42% of 220,000 active; inhibition, % (tested at 21.74 µM); in the data active = inhibition above about 50%
# HCV core dimer = HCV core protein dimerization inhibition; TR-FRET GST/Flag-core106 dimerization, 1536-well; inhibition, % at 5 µM; 0.33% of 300,000 active;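 active = inhibition above the mean of all tested compounds plus 3 SD, set per screening campaign, cut at about 45% in these data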
#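 Assay system: tagged HCV core106 pair (GST and Flag); medium: KF-containing HEPES buffer, pH 7.45, DTT, CHAPS, BSA; also added: Eu donor and XL665 acceptor anti-tag antibodies; dosing: 5 µM single dose; timing: compound-protein-antibody incubation 4 h at 22.5 °C; signal: TR-FRET 671 and 617 nm emission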
# ZTA counter = ZTA (EBV) inhibition in EBNA-1 counter-screen; 0.15% of 320,000 active; ZTA-DNA binding, fluorescence polarization; AID 2234; inhibition, % at 11 µM; in the data active = inhibition above about 33%
# Target sequence (P03206 whole entry, looked up): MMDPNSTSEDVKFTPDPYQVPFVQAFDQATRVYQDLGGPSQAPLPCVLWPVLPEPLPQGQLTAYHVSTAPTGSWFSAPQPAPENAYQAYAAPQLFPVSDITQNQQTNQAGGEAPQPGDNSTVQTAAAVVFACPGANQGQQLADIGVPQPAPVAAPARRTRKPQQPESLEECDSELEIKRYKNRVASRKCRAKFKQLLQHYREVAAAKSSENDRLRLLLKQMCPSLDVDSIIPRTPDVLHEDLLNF
# GPR7 antagonist = blocks human GPR7 receptor signaling; P48145; GPR7-expressing cells, fluorescence antagonist assay; inhibition, % at 4.4 µM; 1.1% of 290,000 active; AID 1861; in the data active = inhibition above about 16%, passing the limit was not always enough;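 also: cells stimulated with the agonist NPW; 0% = agonist with vehicle and 100% = vehicle without agonist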
# Target sequence (P48145 whole entry, looked up): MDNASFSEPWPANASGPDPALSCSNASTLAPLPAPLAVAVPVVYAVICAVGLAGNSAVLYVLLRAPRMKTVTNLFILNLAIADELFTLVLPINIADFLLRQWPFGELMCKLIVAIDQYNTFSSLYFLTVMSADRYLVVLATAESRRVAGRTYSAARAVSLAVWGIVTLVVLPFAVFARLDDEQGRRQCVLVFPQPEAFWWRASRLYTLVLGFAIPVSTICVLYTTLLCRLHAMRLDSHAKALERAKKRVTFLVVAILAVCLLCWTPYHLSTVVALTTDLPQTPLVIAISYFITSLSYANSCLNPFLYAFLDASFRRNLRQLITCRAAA
# GPR7 antag cf = human GPR7 antagonism, confirmation assay | GPR7-expressing cells, calcium fluorescence antagonist mode | 52% of 2,400 active | shares compounds with GPR7 antagonist | inhibition, % at 4.4 µM; in the data active = inhibition above about 24%;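 also: stimulated with the GPR7 agonist NPW; 0% = agonist plus vehicle and 100% = vehicle alone without agonist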
# MCHR1 antagonist = antagonizes human MCHR1, a GPR7 antagonist counter-screen | AID 2148 | shares compounds with GPR7 antagonist | MCHR1-expressing cells, fluorescence antagonist assay | inhibition, % at 4.4 µM | 62% of 2,400 active; in the data active = inhibition above about 22%;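 also: 0% = vehicle with agonist and 100% = vehicle without agonist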
# * hit, by the source's call; x = not tested or not shown.
SMILES,EBNA-1 inhibitor,NS3 helicase inh,EBV gp42 inh,HCV core dimer,ZTA counter,GPR7 antagonist,GPR7 antag cf,MCHR1 antagonist
Cc1cccc[n+]1CCCCCCCCCC[n+]1ccccc1C,-1.2,5.0,-9.8,-0.2,-0.3,-0.2,x,x
Cc1ccc(C(=O)N2CCN(c3ccc(NC(=O)c4ccc5c(c4)OCCO5)cc3)CC2)cc1,1.5,-12.0,x,-3.7,-1.6,32.4*,32.8*,65.5*
COC(=O)CCC(=O)NNC(=O)Cc1ccccc1,2.0,0.7,-9.6,-5.6,7.1,-8.7,x,x
COc1ccccc1N1CCN(C(=O)CSc2ncnc3scc(-c4ccccc4)c23)CC1,-5.1,-8.2,-21.5,-1.2,-26.2,-0.6,x,x
CC(C)C[C@H](NC(=O)N1c2ccccc2NC(=O)[C@@H]1C(C)C)C(=O)N[C@@H](Cc1ccccc1)C(=O)O,-0.3,3.7,x,-4.0,-9.3,-6.9,x,x
CCN(CC)c1ccc(S(=O)(=O)N2CCOCC2)cc1NC(=O)CSC(=S)N1CCCC1,-10.3,-3.9,x,7.9,-4.7,44.3*,24.4*,48.4*
Cc1ccccc1CC1(CO)CCCN(C(=O)c2ccccc2N(C)C)C1 (centres undefined),-1.0,1.1,-10.5,-0.7,0.4,30.8*,36.1*,30.7*
O=C(O)CCC(=O)NNc1nc2ccccc2nc1-c1ccccc1,10.3,-5.8,-3.9,2.9,0.8,-2.0,x,x
O=[N+]([O-])c1cc2c(cc1Br)CCN2,4.1,0.8,-4.9,-3.8,-4.4,-17.6,x,x
O=C(O)c1ccc2c(c1)C(=O)N(c1cccc(C(=O)/C=C/c3ccccc3)c1)C2=O,-11.6,3.9,1.2,18.3,5.6,-1.1,x,x
CCn1c(COc2ccc(C)cc2)nnc1SCC(=O)NCc1ccco1,-10.6,19.3,-19.1,-1.6,-16.3,24.1*,8.2,-7.0
O=S(=O)(NCc1ccccc1)c1ccc2c(c1)OCCO2,8.7,-1.8,2.7,-0.6,-0.7,-7.6,x,x
Cc1ccc(OCC(=O)Nc2ccc3c(c2)C(=O)NC3=O)cc1,-0.2,1.0,x,-8.8,10.3,27.9*,40.0*,34.6*
Cc1occc1C(=O)Nc1cccc(C(=O)O)c1,-5.1,1.9,-3.9,-6.0,-3.1,26.4*,-17.3,19.7
NC(=O)COC(=O)c1ccc(Oc2ccccc2)cc1,0.0,-1.4,-3.3,-8.9,-11.1,-4.0,x,x
Cc1cccc(C)c1NC(=O)CN1C(=O)N(C)Cc2ccccc21,-6.2,3.0,-11.8,-14.2,-0.7,-12.3,x,x
Nc1c(C(=O)NCc2ccc3c(c2)OCO3)nnn1Cc1ccc(Br)cc1,13.6,-4.4,-31.5,-3.2,-8.4,23.7*,26.8*,21.0
O=C(CSc1nccn1-c1ccccc1)Nc1ccc2c(c1)OCO2,-3.9,-6.6,4.3,1.1,-2.2,28.1*,26.1*,23.6*
CC(C)(C)c1cc(Cl)ccc1OCCOCCN1CCCC1,1.6,-37.9,x,-4.0,-16.3,24.3*,35.2*,41.5*
CC(C)CN(c1ccccc1)S(=O)(=O)c1nnc(NC(=O)C(C)C)s1,-9.6,14.4,x,3.0,11.3,11.0,x,x
CCOC(=O)c1c(-c2ccccc2)oc2ccc(OCC(O)CNCCN(C)C)cc12 (centres undefined),-17.1,-80.3,x,1.4,16.5,72.3*,60.0*,69.3*
CN(CC1CCCN(CCc2ccc(Cl)cc2)C1)C(=O)c1ccc2nc[nH]c2c1 (centres undefined),15.3,-4.7,x,5.1,0.3,-16.6,x,x
Fc1ccc(OCc2nnc(-c3ccccc3Br)o2)c(Cl)c1,8.0,-6.8,x,11.5,14.2,-9.7,x,x
O=C(c1cccs1)N1CCC(c2ccccc2)C1 (centres undefined),2.5,0.2,-22.0,-4.9,-1.0,21.0*,6.9,-5.5
COc1ccccc1C(=O)N1CCN(c2cccc(Cl)c2)CC1,4.9,-11.3,-2.2,5.0,-5.4,25.0*,15.0,25.1*
SMILES,EBNA-1 inhibitor,NS3 helicase inh,EBV gp42 inh,HCV core dimer,ZTA counter,GPR7 antagonist,GPR7 antag cf,MCHR1 antagonist
CCCC(=O)NC(=S)Nc1ccc(S(=O)(=O)Nc2ccc(OCC)cc2)cc1,5.6,-5.2,-11.6,12.1,-3.4,29.3*,53.4*,66.9*
O=C(/C(=C(\O)c1ccccc1)c1ncc[nH]1)c1ccccc1,4.3,-1.7,-10.3,2.4,14.2,-9.9,x,x
Cc1ccccc1OCCNc1cc(N2CCNCC2)ccc1[N+](=O)[O-],-3.8,-68.5,-1.9,-9.0,0.1,30.3*,47.5*,66.1*
O=C(Nc1ccccc1)Nc1ncc([N+](=O)[O-])s1,x,3.0,-15.2,x,x,23.3*,19.8,52.8*
Cc1ccc(CC(=O)N2CCN(c3ccc([N+](=O)[O-])cc3)CC2)cc1,-10.3,14.3,x,-10.2,-18.0,39.5*,42.6*,40.6*
Cc1ccccc1CC1(CO)CCCN(C(=O)c2ccc(F)cc2)C1 (centres undefined),-4.2,6.7,-9.5,-3.3,8.4,-0.1,x,x
O=C(Nc1nnc(C2CC2)s1)C1CCCCN1S(=O)(=O)c1ccccc1 (centres undefined),-2.1,3.1,-2.9,2.7,-23.1,-9.1,x,x
Cc1cccc(C(C)Nc2ccc([N+](=O)[O-])cn2)c1 (centres undefined),-8.1,7.1,-14.2,-0.9,15.3,12.9,x,x
COc1ccc(NC(=O)C(OC)c2ccccc2)cc1Cl (centres undefined),-3.5,-2.0,-9.6,-3.2,-23.9,-4.9,x,x
CCN(CC)c1ccc(S(=O)(=O)N2CCOCC2)cc1NC(=O)CNCc1ccccc1,-12.7,14.6,-9.6,0.5,2.0,24.2*,31.4*,28.7*
OC(CNCC1CCCO1)Cn1c2ccc(Cl)cc2c2cc(Cl)ccc21 (centres undefined),-12.4,-96.2,-5.8,-16.9,6.7,53.0*,53.1*,54.0*
Cc1ccc(OCC(=O)NCc2cccnc2)cc1,9.3,7.2,-23.7,-1.2,-3.4,24.0*,-4.9,5.3
COCc1cc(C)nc(SCc2ccc([N+](=O)[O-])cc2)c1C#N,-0.3,14.5,x,7.8,1.4,29.3*,9.3,13.4
Cc1ccc(Nc2nc(N)nc(CSc3nc(C)cc(C)n3)n2)cc1,-6.3,16.5,-18.0,-5.6,-3.6,25.7*,15.2,14.5
CCC(c1nnnn1CCc1ccccc1)N1CCN(C(=O)c2ccco2)CC1 (centres undefined),-3.9,8.7,3.3,-7.6,-1.5,21.3*,8.5,1.1
Cc1ccc(CN(C(=O)c2c(F)cccc2F)C2CC(C)(C)NC(C)(C)C2)o1,-7.0,-7.7,-24.3,-3.5,-11.3,25.0*,8.7,2.9

# Assay outcomes as filed in PubChem BioAssay.
